{
  "source": "paper PMC11348385",
  "about": "(RSC Advances, 2024)",
  "key": {"HepG2 cell line": {"system": "HepG2 cell line", "assay": "MTT colorimetric cytotoxicity assay, HepG2", "type": "cell-based, human", "details": "for Selectivity index: folds toxic in HepG2 than in VERO cells: VERO vs HepG2; for IC50: Homo sapiens, HepG2, 72 h, read-out: IC50 HepG2; for selectivity class against HepG2: high SI ≥ 5, moderate SI > 2, low SI < 2, vs VERO"}, "MCF-7 cell line": {"system": "MCF-7 cell line", "assay": "MTT colorimetric cytotoxicity assay, MCF-7", "type": "cell-based, human", "details": "for IC50: Homo sapiens, MCF7, 72 h, read-out: IC50 MCF-7; for Selectivity index: folds more toxic regarding MCF-7 than VERO cells: VERO vs MCF-7; for selectivity class against MCF-7: high SI ≥ 5, moderate SI > 2, low SI < 2, vs VERO"}, "VEGFR-2": {"molecular_target": "VEGFR-2 (Homo sapiens, UniProt P35968)", "sequence (P35968 20-1356)": "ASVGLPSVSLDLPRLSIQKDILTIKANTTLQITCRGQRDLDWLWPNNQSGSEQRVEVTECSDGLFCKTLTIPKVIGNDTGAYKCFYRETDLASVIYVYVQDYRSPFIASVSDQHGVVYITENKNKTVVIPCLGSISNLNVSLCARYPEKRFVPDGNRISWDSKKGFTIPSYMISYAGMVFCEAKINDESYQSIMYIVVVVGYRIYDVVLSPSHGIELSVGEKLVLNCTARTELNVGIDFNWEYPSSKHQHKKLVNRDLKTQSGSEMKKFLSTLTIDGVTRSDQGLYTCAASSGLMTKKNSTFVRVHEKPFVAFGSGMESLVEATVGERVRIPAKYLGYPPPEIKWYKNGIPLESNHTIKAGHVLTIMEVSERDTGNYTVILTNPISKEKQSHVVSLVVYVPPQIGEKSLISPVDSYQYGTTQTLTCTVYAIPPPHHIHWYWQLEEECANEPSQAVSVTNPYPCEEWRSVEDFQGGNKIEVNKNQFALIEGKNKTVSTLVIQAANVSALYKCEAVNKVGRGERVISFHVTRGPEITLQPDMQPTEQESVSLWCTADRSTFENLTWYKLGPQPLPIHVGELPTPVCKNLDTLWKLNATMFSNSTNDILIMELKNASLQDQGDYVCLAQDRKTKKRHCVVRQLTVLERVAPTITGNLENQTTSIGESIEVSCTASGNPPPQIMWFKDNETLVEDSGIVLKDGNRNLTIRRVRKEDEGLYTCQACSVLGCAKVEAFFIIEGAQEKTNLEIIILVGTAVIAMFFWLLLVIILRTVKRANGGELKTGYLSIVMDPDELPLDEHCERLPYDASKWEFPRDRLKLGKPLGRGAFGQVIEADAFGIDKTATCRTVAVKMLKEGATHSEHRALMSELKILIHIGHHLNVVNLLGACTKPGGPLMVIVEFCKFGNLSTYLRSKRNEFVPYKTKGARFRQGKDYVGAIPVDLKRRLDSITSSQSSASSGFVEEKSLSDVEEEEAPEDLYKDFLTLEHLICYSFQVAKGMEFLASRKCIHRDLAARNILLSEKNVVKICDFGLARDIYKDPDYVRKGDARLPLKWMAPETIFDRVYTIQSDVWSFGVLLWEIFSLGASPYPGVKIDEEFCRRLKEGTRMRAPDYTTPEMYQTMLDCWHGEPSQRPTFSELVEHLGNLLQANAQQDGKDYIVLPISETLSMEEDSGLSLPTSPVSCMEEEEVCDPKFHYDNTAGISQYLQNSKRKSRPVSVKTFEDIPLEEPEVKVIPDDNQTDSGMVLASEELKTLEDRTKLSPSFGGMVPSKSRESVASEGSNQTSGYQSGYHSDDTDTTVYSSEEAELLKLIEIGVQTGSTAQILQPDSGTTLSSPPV", "assay": "In vitro VEGFR-2 kinase assay", "type": "biochemical"}, "MCF-7 cells [1]": {"system": "MCF-7 cells", "assay": "Annexin V / propidium iodide double staining apoptosis assay", "type": "cell-based, human", "details": "MCF-7, IC50 of 4b, 24 h"}, "Bcl-2": {"system": "Bcl-2", "assay": "Bcl-2 expression level in MCF-7 cells", "type": "cell-based, human", "details": "MCF-7, IC50 of 4b, 24 h, mean ± SEM"}, "MCF-7 cells [2]": {"system": "MCF-7 cells", "assay": "Cell cycle distribution", "type": "cell-based, human", "details": "MCF-7, 2.3 μM 4b, 24 h, mean ± SEM", "in_short": "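MCF-7 cells treated with 2.3 μM test compound for 24 h, harvested and stained with propidium iodide. DNA content was analysed for distribution across G1, S and G2/M phases, with an untreated control alongside. Values are mean ± SEM of three independent experiments.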"}, "BAX": {"system": "BAX", "assay": "BAX expression level in MCF-7 cells", "type": "cell-based, human", "details": "MCF-7, IC50 of 4b", "in_short": "(§1)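 Test compound given to MCF-7 cells for 24 h; Bax and Bcl-2 expression levels then determined. Each is expressed as fold change versus untreated control cells, and the Bax/Bcl-2 ratio is calculated from these fold changes.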"}, "BAX/Bcl-2 ratio": {"system": "BAX/Bcl-2 ratio", "assay": "BAX/Bcl-2 ratio in MCF-7 cells", "type": "cell-based, human", "details": "MCF-7, IC50 of 4b", "in_short": "as §1"}},
  "note": "Values joined by “and” are separate entries in the source; they are usually repeats but may differ in a detail not shown here. Identical values can stand only once.",
  "data": [
    {"smiles": "Clc1ccc(-c2nnc(Nc3ccc(C4=NNC(c5ccc(Cl)cc5)C4)cc3)c3ccccc23)cc1", "note": "(stereo not drawn) [Compound 3b, 4-(4-Chlorophenyl)-N-(4-(5-(4-chlorophenyl)-4,5-dihydro-1H-pyrazol-3-yl)phenyl)phthalazin-1-amine]", "values": [
      {"measurement": "Selectivity index: folds toxic in HepG2 than in VERO cells", "setting": "HepG2 cell line", "result": 5.31, "unit": "folds"},
      {"measurement": "IC50", "setting": "MCF-7 cell line", "result": "830 ± 20", "unit": "nM"},
      {"measurement": "Selectivity index: folds more toxic regarding MCF-7 than VERO cells", "setting": "MCF-7 cell line", "result": 5.12, "unit": "folds"},
      {"measurement": "IC50", "setting": "VEGFR-2", "result": "800 ± 50", "unit": "nM"}
    ]},
    {"smiles": "Oc1ccc(C2CC(c3ccc(Nc4nnc(-c5ccc(Cl)cc5)c5ccccc45)cc3)=NN2)cc1", "note": "(stereo not drawn) [Compound 3d, 4-(3-[4-{(4-[4-Chlorophenyl]phthalazin-1-yl)amino}phenyl]-4,5-dihydro-1H-pyrazol-5-yl)phenol]", "values": [
      {"measurement": "IC50", "setting": "HepG2 cell line", "result": 150, "unit": "nM"},
      {"measurement": "Selectivity index: folds toxic in HepG2 than in VERO cells", "setting": "HepG2 cell line", "result": 29.00, "unit": "folds"},
      {"measurement": "IC50", "setting": "MCF-7 cell line", "result": "740 ± 10", "unit": "nM"},
      {"measurement": "Selectivity index: folds more toxic regarding MCF-7 than VERO cells", "setting": "MCF-7 cell line", "result": 5.88, "unit": "folds"},
      {"measurement": "IC50", "setting": "VEGFR-2", "result": "700 ± 50", "unit": "nM"}
    ]},
    {"smiles": "CNC(=O)c1cc(Oc2ccc(NC(=O)Nc3ccc(Cl)c(C(F)(F)F)c3)cc2)ccn1", "note": "[Sorafenib, sorafenib, reference compound]", "values": [
      {"measurement": "IC50", "setting": "HepG2 cell line", "result": "30 ± 10", "unit": "nM"},
      {"measurement": "IC50", "setting": "MCF-7 cell line", "result": "50 ± 10", "unit": "nM"}
    ]},
    {"smiles": "O=c1nc(-c2ccc(Nc3nnc(-c4ccc(Cl)cc4)c4ccccc34)cc2)cc(-c2ccc(Cl)cc2)[nH]1", "note": "[Compound 4b, 6-(4-Chlorophenyl)-4-(4-[{4-(4-chlorophenyl)phthalazin-1-yl}amino]phenyl)pyrimidin-2(1H)-one]", "values": [
      {"measurement": "early apoptosis, folds over the control", "setting": "MCF-7 cells [1]", "result": "more than 25 folds"},
      {"measurement": "% Apoptosis Early", "setting": "MCF-7 cells [1]; mean ± SEM", "result": "15.06% and 15.06 ± 0.91%"},
      {"measurement": "% Apoptosis Late", "setting": "MCF-7 cells [1]; mean ± SEM", "result": "6.72 ± 0.31", "unit": "%"},
      {"measurement": "% Necrosis", "setting": "MCF-7 cells [1]; mean ± SEM", "result": "4.66% and 4.66 ± 0.19%"},
      {"measurement": "IC50", "setting": "HepG2 cell line", "result": "60 ± 10", "unit": "nM"},
      {"measurement": "Selectivity index: folds toxic in HepG2 than in VERO cells", "setting": "HepG2 cell line", "result": 50.00, "unit": "folds"},
      {"measurement": "Gene expression fold change Bcl-2", "setting": "Bcl-2", "result": "0.374 ± 0.02"},
      {"measurement": "IC50", "setting": "MCF-7 cell line", "result": "60 ± 10", "unit": "nM"},
      {"measurement": "Selectivity index: folds more toxic regarding MCF-7 than VERO cells", "setting": "MCF-7 cell line", "result": 50.00, "unit": "folds"},
      {"measurement": "DNA content % G1", "setting": "MCF-7 cells [2]", "result": "53.96 ± 2.15", "unit": "%"},
      {"measurement": "DNA content % S", "setting": "MCF-7 cells [2]", "result": "39.12 ± 1.92", "unit": "%"},
      {"measurement": "boost of Bax level vs control", "setting": "BAX", "result": "approximately 3 folds"},
      {"measurement": "Gene expression fold change BAX", "setting": "BAX; 24 h, mean ± SEM", "result": "3.3282 ± 0.67"},
      {"measurement": "IC50", "setting": "VEGFR-2", "result": "90 ± 20", "unit": "nM"},
      {"measurement": "boost of Bax/Bcl2 ratio compared to the control", "setting": "BAX/Bcl-2 ratio", "result": "approximately 8 folds"},
      {"measurement": "Gene expression fold change BAX/Bcl-2 ratio", "setting": "BAX/Bcl-2 ratio; 24 h, mean ± SEM", "result": "8.25 ± 0.71"}
    ]},
    {"smiles": "COc1ccc(C2CC(c3ccc(Nc4nnc(-c5ccc(Cl)cc5)c5ccccc45)cc3)=NN2)cc1", "note": "(stereo not drawn) [Compound 3e, 4-(4-Chlorophenyl)-N-(4-[5-{4-methoxyphenyl}-4,5-dihydro-1H-pyrazol-3-yl]phenyl)phthalazin-1-amine]", "values": [
      {"measurement": "Selectivity index: folds toxic in HepG2 than in VERO cells", "setting": "HepG2 cell line", "result": 16.95, "unit": "folds"},
      {"measurement": "IC50", "setting": "MCF-7 cell line", "result": "80 ± 10", "unit": "nM"},
      {"measurement": "Selectivity index: folds more toxic regarding MCF-7 than VERO cells", "setting": "MCF-7 cell line", "result": 40.25, "unit": "folds"},
      {"measurement": "IC50", "setting": "VEGFR-2", "result": "120 ± 20", "unit": "nM"}
    ]},
    {"smiles": "S=c1nc(-c2ccc(Nc3nnc(-c4ccc(Cl)cc4)c4ccccc34)cc2)cc(-c2ccc(Cl)cc2)[nH]1", "note": "[Compound 5b, 6-(4-Chlorophenyl)-4-(4-[{4-(4-chlorophenyl)phthalazin-1-yl}amino]phenyl)pyrimidin-2(1H)-thione]", "values": [
      {"measurement": "IC50", "setting": "HepG2 cell line", "result": "150 ± 10", "unit": "nM"},
      {"measurement": "Selectivity index: folds toxic in HepG2 than in VERO cells", "setting": "HepG2 cell line", "result": 21.00, "unit": "folds"},
      {"measurement": "IC50", "setting": "MCF-7 cell line", "result": "110 ± 10", "unit": "nM"},
      {"measurement": "Selectivity index: folds more toxic regarding MCF-7 than VERO cells", "setting": "MCF-7 cell line", "result": 28.64, "unit": "folds"},
      {"measurement": "IC50", "setting": "VEGFR-2", "result": "130 ± 30", "unit": "nM"}
    ]},
    {"smiles": "Clc1ccc(-c2nnc(Nc3ccc(C4=NNC(c5ccccc5)C4)cc3)c3ccccc23)cc1", "note": "(stereo not drawn) [Compound 3a, 4-(4-Chlorophenyl)-N-(4-(5-phenyl-4,5-dihydro-1H-pyrazol-3-yl)phenyl)phthalazin-1-amine]", "values": [
      {"measurement": "IC50", "setting": "HepG2 cell line", "result": "1270 ± 30", "unit": "nM"},
      {"measurement": "Selectivity index: folds toxic in HepG2 than in VERO cells", "setting": "HepG2 cell line", "result": 3.74, "unit": "folds"},
      {"measurement": "selectivity class against HepG2", "setting": "HepG2 cell line", "result": "moderate selectivity"},
      {"measurement": "IC50", "setting": "MCF-7 cell line", "result": "1160 ± 10", "unit": "nM"},
      {"measurement": "Selectivity index: folds more toxic regarding MCF-7 than VERO cells", "setting": "MCF-7 cell line", "result": 4.09, "unit": "folds"},
      {"measurement": "selectivity class against MCF-7", "setting": "MCF-7 cell line", "result": "moderate selectivity"},
      {"measurement": "IC50", "setting": "VEGFR-2", "result": "1250 ± 50", "unit": "nM"}
    ]},
    {"smiles": "Oc1ccccc1C1CC(c2ccc(Nc3nnc(-c4ccc(Cl)cc4)c4ccccc34)cc2)=NN1", "note": "(stereo not drawn) [Compound 3c, 2-(3-[4-{(4-[4-Chlorophenyl]phthalazin-1-yl)amino}phenyl]-4,5-dihydro-1H-pyrazol-5-yl)phenol]", "values": [
      {"measurement": "IC50", "setting": "HepG2 cell line", "result": "1250 ± 20", "unit": "nM"},
      {"measurement": "Selectivity index: folds toxic in HepG2 than in VERO cells", "setting": "HepG2 cell line", "result": 3.29, "unit": "folds"},
      {"measurement": "selectivity class against HepG2", "setting": "HepG2 cell line", "result": "moderate selectivity"},
      {"measurement": "IC50", "setting": "MCF-7 cell line", "result": "880 ± 30", "unit": "nM"},
      {"measurement": "Selectivity index: folds more toxic regarding MCF-7 than VERO cells", "setting": "MCF-7 cell line", "result": 4.67, "unit": "folds"},
      {"measurement": "selectivity class against MCF-7", "setting": "MCF-7 cell line", "result": "moderate selectivity"},
      {"measurement": "IC50", "setting": "VEGFR-2", "result": "840 ± 50", "unit": "nM"}
    ]},
    {"smiles": "S=c1nc(-c2ccc(Nc3nnc(-c4ccc(Cl)cc4)c4ccccc34)cc2)cc(-c2ccccc2)[nH]1", "note": "[Compound 5a, 4-(4-[{4-(4-Chlorophenyl)phthalazin-1-yl}amino]phenyl)-6-phenylpyrimidin-2(1H)-thione]", "values": [
      {"measurement": "IC50", "setting": "HepG2 cell line", "result": "800 ± 20", "unit": "nM"},
      {"measurement": "Selectivity index: folds toxic in HepG2 than in VERO cells", "setting": "HepG2 cell line", "result": 5.15, "unit": "folds"},
      {"measurement": "IC50", "setting": "MCF-7 cell line", "result": "860 ± 10", "unit": "nM"},
      {"measurement": "Selectivity index: folds more toxic regarding MCF-7 than VERO cells", "setting": "MCF-7 cell line", "result": 4.79, "unit": "folds"},
      {"measurement": "selectivity class against MCF-7", "setting": "MCF-7 cell line", "result": "moderate selectivity"},
      {"measurement": "IC50", "setting": "VEGFR-2", "result": "750 ± 50", "unit": "nM"}
    ]},
    {"smiles": "O=c1nc(-c2ccc(Nc3nnc(-c4ccc(Cl)cc4)c4ccccc34)cc2)cc(-c2ccccc2)[nH]1", "note": "[Compound 4a, 4-(4-[{4-(4-Chlorophenyl)phthalazin-1-yl}amino]phenyl)-6-phenylpyrimidin-2(1H)-one]", "values": [
      {"measurement": "IC50", "setting": "HepG2 cell line", "result": "290 ± 10", "unit": "nM"},
      {"measurement": "Selectivity index: folds toxic in HepG2 than in VERO cells", "setting": "HepG2 cell line", "result": 13.79, "unit": "folds"},
      {"measurement": "Selectivity index: folds more toxic regarding MCF-7 than VERO cells", "setting": "MCF-7 cell line", "result": 25.00, "unit": "folds"},
      {"measurement": "IC50", "setting": "VEGFR-2", "result": "150 ± 30", "unit": "nM"}
    ]}
  ]
}
